Assay outcomes (PubChem)
Glyco luc inh: blocks N-linked glycosylation in D54 reporter cells | 0.23% of 360,000 active | reporter increase, % at 12.5 µM | D54 ERlucT glycosylation luciferase reporter, 24 h; percent of 100 nM tunicamycin response;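 active means mean luciferase reporter signal, scaled so untreated is 0 and the glycosylation-blocking control 100, at or above a set limit in every replicate; inconclusive means mean reaches the limit but not every replicate does; inactive means mean below the limit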;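 further: luciferase carries N-glycosylation sites so blocking glycosylation raises the light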
Env fusion inh: blocks HIV Env-driven cell-cell fusion. inhibition, % at 12.3 µM. AID 651610. HeLa-JRFL Env/CEM21 cell fusion, luciferase. 1.1% of 360,000 active;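 active means mean replicate inhibition score of at least 50 and every replicate individually at or above 50; inconclusive means only one of the two criteria met; inactive means mean below 50 and not all replicates reaching 50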
PfHsp90 yeast 2: reduces growth (ATP signal) of yeast expressing P. falciparum Hsp90 | 0.32% of 310,000 active | AID 504621 | S. cerevisiae expressing PfHsp90, BacTiter-Glo ATP, 48 h; yeast lacking PDR1 and PDR3 efflux regulators | inhibition, % at 9.4 µM;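 active means every replicate shows inhibition above about 80%, whatever the replicate mean, limit read from the data; inconclusive means mean inhibition reaches the set limit but some replicate falls short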
Arrestin-AP2 inh: inhibitors of human beta-arrestin and AP2 interaction. 0.31% of 340,000 active. inhibition, % at 10 µM. FITC-arrestin peptide / GST-AP2 beads, flow cytometry; AP2 beta2 appendage carries R879A mutation;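 active means inhibition above a set limit, near 3 SD of compounds lacking own fluorescence, cut at about 54% in these data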
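System: GST-AP2 R879A glutathione beads. Medium: PBS with 0.05% Tween 20 and 0.1% BSA. Also added: FITC-arrestin peptide, 50 nM. Incubation: 12 min plus 1 h, RT. Measured by: high-throughput flow cytometry of beads, ex 488, em 535 nm. Evaluation: percent drop in bead-associated FITC signal.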
Rtt109 HAT inh: blocks Candida albicans Rtt109/Vps75 acetyltransferase activity; Q5AAJ8; purified Rtt109/Vps75, ThioGlo CoA-SH fluorescence, 4 h; 0.16% of 330,000 active; inhibition, % at 34.9 µM;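 active means inhibition of at least 50% in every replicate; inconclusive means best replicate reaches 50% inhibition but some replicates fall short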
Target sequence (Q5AAJ8 whole entry, looked up): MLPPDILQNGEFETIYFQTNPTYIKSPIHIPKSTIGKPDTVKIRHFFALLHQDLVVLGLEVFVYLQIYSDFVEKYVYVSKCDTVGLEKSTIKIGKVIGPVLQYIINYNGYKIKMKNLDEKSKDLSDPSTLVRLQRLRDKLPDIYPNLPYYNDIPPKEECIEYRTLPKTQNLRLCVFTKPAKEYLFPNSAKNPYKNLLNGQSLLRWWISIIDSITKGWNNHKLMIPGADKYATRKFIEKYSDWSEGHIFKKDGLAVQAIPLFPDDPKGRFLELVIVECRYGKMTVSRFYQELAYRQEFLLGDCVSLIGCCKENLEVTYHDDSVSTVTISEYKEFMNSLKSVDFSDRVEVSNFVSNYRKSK
PAX8 reporter: inhibitors of PAX8 transcriptional activity in RMG-I cells; RMG-I TPO-luciferase reporter, SteadyGlo, 24 h; inhibition, % at 12.6 µM; 1.2% of 360,000 active;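 active means mean replicate inhibition at least 60% with every replicate also reaching 60%; inconclusive means only one of the two criteria is met; inactive means mean below 60% and not all replicates reaching 60%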;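 further: luciferase light reporting Pax8 driven TPO promoter activity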
A number is an active result; [ ] = another dose, or the depositor's remark. Rows were chosen to be rich in hits. Some 2.3% of all compounds tested hit in one or more screens of this group.

For COc1ccc(CCN(C)C(=O)c2ccc(S(=O)(=O)Nc3ccccc3C)cc2)cc1OC the results were Env fusion inh inactive and PAX8 reporter inactive.
For CC(C)(C)n1nnnc1C(c1cccs1)N(Cc1cccnc1)Cc1ccco1 (centres undefined) the results were Glyco luc inh inactive, Env fusion inh 53, PfHsp90 yeast 2 inactive, Arrestin-AP2 inh inactive, Rtt109 HAT inh inactive and PAX8 reporter inactive.
`N#CCCN(C(=O)CSc1nc2ccccc2c(=O)[nH]1)c1ccc(F)cc1` gave Glyco luc inh inactive, Env fusion inh 81, PfHsp90 yeast 2 inactive, Arrestin-AP2 inh inactive, Rtt109 HAT inh inactive and PAX8 reporter inactive.
CN(C)S(=O)(=O)c1ccc(N2CCCC2)c(C(=O)Nc2ccccc2)c1 was read as Glyco luc inh 46.2, Env fusion inh inactive, PfHsp90 yeast 2 inactive, Arrestin-AP2 inh inactive, Rtt109 HAT inh inactive and PAX8 reporter inactive.
Screening CC(NCC(O)COC1CCC(C(C)(C)C)CC1)c1ccccc1 (centres undefined) returned Glyco luc inh inactive, Env fusion inh inactive, PfHsp90 yeast 2 inactive, Arrestin-AP2 inh inactive, Rtt109 HAT inh 60 and PAX8 reporter inactive.
C[C@@H]1CN([C@@H](C)CO)C(=O)Cc2cc(NS(C)(=O)=O)ccc2O[C@@H]1CN(C)Cc1ccc(C(F)(F)F)cc1 was read as Env fusion inh inactive and PAX8 reporter inactive.
C[C@H](CO)N1C[C@H](C)[C@@H](CN(C)C(=O)c2ccccn2)Oc2ncc(Br)cc2C1=O was read as Env fusion inh inactive and PAX8 reporter inactive.
C[C@@H]1CN([C@H](C)CO)C(=O)c2cccc(NC(=O)Nc3ccc(C(F)(F)F)cc3)c2O[C@H]1CN(C)C(=O)Nc1cccc2ccccc12 was read as Env fusion inh 78[16.7 µM].
For C[C@H]1CN([C@@H](C)CO)C(=O)c2cccc(NC(=O)Nc3ccc(F)cc3)c2O[C@H]1CN(C)C(=O)Nc1ccc(C(F)(F)F)cc1 the results were Env fusion inh inactive and PAX8 reporter 80.
C[C@H](NC(=O)C[C@@H]1C[C@@H]2c3cc(NS(C)(=O)=O)ccc3O[C@@H]2[C@@H](CO)O1)c1ccccc1 was read as Env fusion inh inactive and PAX8 reporter inactive.
`C[C@@H]1CCCCO[C@H](CN(C)Cc2ccc(Cl)c(Cl)c2)[C@@H](C)CN([C@@H](C)CO)C(=O)c2cc(NS(=O)(=O)c3ccccc3)ccc2O1` gave Env fusion inh inactive and PAX8 reporter 103.
`CC(C)CC1NC(=S)N(Cc2ccccc2)C1=O` (centres undefined) gave Glyco luc inh inactive, Env fusion inh inactive, PfHsp90 yeast 2 inactive, Arrestin-AP2 inh inactive, Rtt109 HAT inh inactive and PAX8 reporter 90.
C[C@H]1CN([C@@H](C)CO)S(=O)(=O)c2ccc(-c3ccc(C(=O)N(C)C)cc3)cc2O[C@@H]1CN(C)Cc1ccccc1C(=O)O was read as Env fusion inh inactive.
COc1ccc2oc(/C=C/N(C)C)c(C(=O)c3ccc(Cl)cc3)c2c1 was read as Glyco luc inh inactive, PfHsp90 yeast 2 112, Arrestin-AP2 inh inactive and Rtt109 HAT inh inactive.
For Cc1cc(C(=O)Nc2cccc3c2O[C@@H](CN(C)C(=O)NC2CCCCC2)[C@@H](C)CN([C@@H](C)CO)C3=O)n(C)n1 the results were Env fusion inh inactive and PAX8 reporter inactive.
For CO[C@@H]1CN(C)C(=O)c2ccc(NC(=O)c3cc(C)on3)cc2OC[C@H](C)N(C(C)=O)C[C@@H]1C the results were Env fusion inh inactive.
Screening C=CCN1C(=O)[C@@]2(O[C@@H](CCn3cc([C@H](O)c4ccccc4)nn3)[C@H]([Si](C)(C)c3ccc(OC)cc3)[C@H]2C)c2ccccc21 returned Env fusion inh inactive and PAX8 reporter inactive.
`O=C(COC(=O)/C=C/c1ccco1)NCc1ccccc1` gave Glyco luc inh inactive, Env fusion inh inactive, Arrestin-AP2 inh inactive, Rtt109 HAT inh inactive and PAX8 reporter inactive.
Screening COc1ccccc1NS(=O)(=O)c1cccc(NC(=O)Nc2cccc(Cl)c2)c1 returned Glyco luc inh inactive, Env fusion inh 45, PfHsp90 yeast 2 inactive, Arrestin-AP2 inh inactive, Rtt109 HAT inh inactive and PAX8 reporter inactive.
For O=C(CNC(=O)c1ccc(F)cc1)c1ccc(Cl)cc1 the results were Glyco luc inh inactive, Env fusion inh inactive, PfHsp90 yeast 2 inactive, Arrestin-AP2 inh inactive, Rtt109 HAT inh 52 and PAX8 reporter inactive.
Screening COc1ccc(-n2nc3c(N4CCC(C(=O)NCc5ccccc5C)CC4)nnc(C)c3c2C)cc1 returned Glyco luc inh inactive, PfHsp90 yeast 2 inactive, Arrestin-AP2 inh inactive and Rtt109 HAT inh inactive.
CCc1ccccc1N(C(=O)CNC(=O)c1ccco1)C(C(=O)NC1CCCC1)c1cccnc1 (centres undefined) was read as Glyco luc inh inactive, Env fusion inh inactive, PfHsp90 yeast 2 inactive, Arrestin-AP2 inh inactive, Rtt109 HAT inh inactive and PAX8 reporter inactive.
`COc1cc(C(=O)NCC(c2cccs2)N2CCOCC2)ccc1OCc1ccc(Cl)cc1` (centres undefined) gave Glyco luc inh inactive, Env fusion inh inactive and PAX8 reporter 99.
COc1cc(CCC(=O)Nc2ncc(C)s2)cc(OC)c1OC was read as Glyco luc inh inactive, Env fusion inh inactive, PfHsp90 yeast 2 inactive, Arrestin-AP2 inh inactive, Rtt109 HAT inh inactive and PAX8 reporter inactive.
`C[C@H](CO)N1C[C@H](C)[C@H](CN(C)S(=O)(=O)c2ccc(F)cc2)Oc2cc(Br)ccc2S1(=O)=O` gave Env fusion inh 77[16.7 µM] and PAX8 reporter inactive.
For S=C(Nc1ccccc1)Nc1ccc(OCc2ccc(Cl)cc2Cl)cc1 the results were Glyco luc inh inactive, Env fusion inh 103, PfHsp90 yeast 2 inactive, Arrestin-AP2 inh inactive and Rtt109 HAT inh inactive.
CCCCNc1nc(N)nc(-c2cc(Cl)ccc2O)n1 was read as Glyco luc inh inactive, Env fusion inh inactive, PfHsp90 yeast 2 104, Arrestin-AP2 inh inactive, Rtt109 HAT inh inactive and PAX8 reporter inactive.
C[C@@H]1CCCCO[C@H](CN(C)S(=O)(=O)c2ccccc2)[C@@H](C)CN([C@@H](C)CO)C(=O)c2cc(NC(=O)Nc3ccccc3)ccc2O1 was read as Env fusion inh inactive and PAX8 reporter inactive.
C[C@H](CO)N1C[C@H](C)[C@H](CN(C)CC2CCCCC2)Oc2c(NC(=O)c3ccncc3)cccc2C1=O was read as Env fusion inh inactive and PAX8 reporter inactive.
`Oc1ccc(CN2CCc3ccccc3C2)c2cccnc12` gave Glyco luc inh inactive, Env fusion inh 62, PfHsp90 yeast 2 inactive, Arrestin-AP2 inh inactive and Rtt109 HAT inh inactive.
CCCN1C[C@H](C)[C@@H](OC)CN(C)C(=O)c2ccc(NC(=O)c3ccccc3F)cc2OC[C@@H]1C was read as PAX8 reporter inactive.
